Drawing on ChEMBL document CHEMBL1135971, “(2S,1'S,2'S,3'R)-2-(2'-carboxy-3'-methylcyclopropyl) glycine is a potent and selective metabotropic group 2 receptor agonist with anxiolytic properties” (2002), this text covers Activity and minimal effective dose for 14 molecules.

A value given as a limit tells only on which side of the number the result lay.

The target of assay [1] is Metabotropic glutamate receptor 8 (Homo sapiens) (UniProt O00222). Briefly: Inhibition of c-AMP by human Metabotropic glutamate receptor 8 (mGluR8) expressed in non-neuronal cells. It is filed as cell-based. The procedure, abridged:
(§1)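 Clonal nonneuronal cell lines expressing each mGlu subtype, washed in PBS with 3 mM glucose and 500 μM IBMX, preincubated 30 min at 37 °C. Compound added with forskolin (15 μM final), 20 min at 37 °C. Stopped with 6 mM EDTA and boiling. cAMP measured by [3H]cAMP SPA, with protein per well by Bradford assay. Read-out: EC50 for inhibition of forskolin-stimulated cAMP.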

Assay [2] has as its target Metabotropic glutamate receptor 3 (Homo sapiens) (UniProt Q14832). Briefly: (§2) Inhibition of c-AMP by human Metabotropic glutamate receptor 3 (mGluR3) expressed in non-neuronal cells. It counts as cell-based. The procedure, abridged: as §1
Assay [3] deals with Metabotropic glutamate receptor 4 (Homo sapiens) (UniProt Q14833). Description: (§3) Inhibition of c-AMP by human Metabotropic glutamate receptor 4 (mGluR4) expressed in non-neuronal cells. It is filed as cell-based. The procedure, abridged:
as §1

The target in assay [4] is Metabotropic glutamate receptor 5 (Homo sapiens) (UniProt P41594). Description: Phosphoinositide hydrolysis by human Metabotropic glutamate receptor 5 (mGluR5) expressed in non neuronal cells. It counts as cell-based. In a few lines: (§4)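 Transfected nonneuronal cells seeded at 2.5 × 10^5 per well in glutamine-free medium for 24 h, then labeled with [3H]myo-inositol (4 µCi/mL) for 20 h. Washed in buffer with 10 mM HEPES, inositol and LiCl. Compound added and incubated 60 min at 37 °C. [3H]inositol monophosphate separated by anion exchange and counted by scintillation. Read-out: EC50 for PI hydrolysis.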

The target of assay [5] is Metabotropic glutamate receptor 6 (Homo sapiens) (UniProt O15303). Briefly: (§5) Inhibition of c-AMP by human Metabotropic glutamate receptor 6 (mGluR6) expressed in non-neuronal cells. It is filed as cell-based. In a few lines:
as §1

The target of assay [6] is Metabotropic glutamate receptor 2 (Homo sapiens) (UniProt Q14416). Description: Inhibition of c-AMP by human Metabotropic glutamate receptor 2 (mGluR2) expressed in non-neuronal cells. It is filed as cell-based. The procedure, abridged:
as §1

In assay [7] the target is Metabotropic glutamate receptor 7 (Rattus norvegicus) (UniProt P35400). Briefly: Inhibition of c-AMP by rat Metabotropic glutamate receptor 7 mGluR7) expressed in non-neuronal cells.
The target in assay [8] is Metabotropic glutamate receptor 7 (Homo sapiens) (UniProt Q14831). Briefly: (§6) Inhibition of c-AMP by human Metabotropic glutamate receptor 7 (mGluR7) expressed in non-neuronal cells. It is filed as cell-based. In a few lines:
as §1

For the next assay, the system named is Rattus norvegicus. Description: Mean effective dose that significantly blocked fear-potentiated startle(oral administration). The note with it: read-out: MED.
Assay [9] addresses Metabotropic glutamate receptor 7 (Homo sapiens) (UniProt Q14831). Described as §6. It is filed as cell-based. The procedure, abridged:
(§7)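 Clonal nonneuronal cell lines transfected with each mGlu receptor. Cells washed in Dulbecco's PBS with 3 mM glucose and 500 μM IBMX, preincubated 30 min at 37 °C, then washed. Compound added with forskolin (15 μM final) and incubated 20 min at 37 °C. Stopped with 6 mM EDTA plus boiling, cAMP measured by [3H]cAMP SPA and normalised to Bradford protein. EC50 for inhibition of forskolin-stimulated cAMP.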
This is another data set of the same source.

The target in assay [10] is Metabotropic glutamate receptor 4 (Homo sapiens) (UniProt Q14833). The assay is described as §3. It is filed as cell-based. The procedure, abridged:
as §7
The source holds these as a separate data set.

The target in assay [11] is Metabotropic glutamate receptor 6 (Homo sapiens) (UniProt O15303). The description is as §5. It counts as cell-based. The procedure, abridged:
as §7
This is another data set of the same source.

The target in assay [12] is Metabotropic glutamate receptor 3 (Homo sapiens) (UniProt Q14832). Described as §2. It counts as cell-based. In a few lines:
as §7
The source holds these as a separate data set.

Assay [13] concerns the target Metabotropic glutamate receptor 5 (Homo sapiens) (UniProt P41594). Briefly: Phosphoinositide hydrolysis by Metabotropic glutamate receptor 5 (mGluR5) expressed in non neuronal cells. It counts as cell-based. The procedure, abridged:
as §4

Chain of Metabotropic glutamate receptor 2 (Homo sapiens) (Q14416 19-872 limits assumed): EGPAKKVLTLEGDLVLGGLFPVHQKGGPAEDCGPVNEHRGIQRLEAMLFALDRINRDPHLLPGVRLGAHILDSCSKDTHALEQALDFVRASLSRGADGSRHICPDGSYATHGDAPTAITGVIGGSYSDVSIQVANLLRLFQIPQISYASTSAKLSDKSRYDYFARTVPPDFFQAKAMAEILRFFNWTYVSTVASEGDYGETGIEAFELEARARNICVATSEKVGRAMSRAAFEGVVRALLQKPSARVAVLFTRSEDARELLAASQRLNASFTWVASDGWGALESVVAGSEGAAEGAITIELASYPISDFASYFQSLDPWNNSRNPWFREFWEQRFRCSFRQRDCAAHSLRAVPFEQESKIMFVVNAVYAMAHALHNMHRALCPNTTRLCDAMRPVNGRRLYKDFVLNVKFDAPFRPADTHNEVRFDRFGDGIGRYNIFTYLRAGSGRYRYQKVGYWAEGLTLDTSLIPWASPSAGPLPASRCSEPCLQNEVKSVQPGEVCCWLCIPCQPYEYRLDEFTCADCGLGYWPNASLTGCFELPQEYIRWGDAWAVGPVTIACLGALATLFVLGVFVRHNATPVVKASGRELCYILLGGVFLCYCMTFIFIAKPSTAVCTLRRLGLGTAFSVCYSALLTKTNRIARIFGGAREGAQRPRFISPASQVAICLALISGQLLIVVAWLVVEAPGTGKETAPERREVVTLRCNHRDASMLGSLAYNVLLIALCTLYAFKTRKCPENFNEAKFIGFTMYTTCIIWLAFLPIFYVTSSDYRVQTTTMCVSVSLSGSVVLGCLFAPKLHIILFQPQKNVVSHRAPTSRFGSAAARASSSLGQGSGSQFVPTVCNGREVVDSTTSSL
Chain of Metabotropic glutamate receptor 4 (Homo sapiens) (Q14833 whole entry): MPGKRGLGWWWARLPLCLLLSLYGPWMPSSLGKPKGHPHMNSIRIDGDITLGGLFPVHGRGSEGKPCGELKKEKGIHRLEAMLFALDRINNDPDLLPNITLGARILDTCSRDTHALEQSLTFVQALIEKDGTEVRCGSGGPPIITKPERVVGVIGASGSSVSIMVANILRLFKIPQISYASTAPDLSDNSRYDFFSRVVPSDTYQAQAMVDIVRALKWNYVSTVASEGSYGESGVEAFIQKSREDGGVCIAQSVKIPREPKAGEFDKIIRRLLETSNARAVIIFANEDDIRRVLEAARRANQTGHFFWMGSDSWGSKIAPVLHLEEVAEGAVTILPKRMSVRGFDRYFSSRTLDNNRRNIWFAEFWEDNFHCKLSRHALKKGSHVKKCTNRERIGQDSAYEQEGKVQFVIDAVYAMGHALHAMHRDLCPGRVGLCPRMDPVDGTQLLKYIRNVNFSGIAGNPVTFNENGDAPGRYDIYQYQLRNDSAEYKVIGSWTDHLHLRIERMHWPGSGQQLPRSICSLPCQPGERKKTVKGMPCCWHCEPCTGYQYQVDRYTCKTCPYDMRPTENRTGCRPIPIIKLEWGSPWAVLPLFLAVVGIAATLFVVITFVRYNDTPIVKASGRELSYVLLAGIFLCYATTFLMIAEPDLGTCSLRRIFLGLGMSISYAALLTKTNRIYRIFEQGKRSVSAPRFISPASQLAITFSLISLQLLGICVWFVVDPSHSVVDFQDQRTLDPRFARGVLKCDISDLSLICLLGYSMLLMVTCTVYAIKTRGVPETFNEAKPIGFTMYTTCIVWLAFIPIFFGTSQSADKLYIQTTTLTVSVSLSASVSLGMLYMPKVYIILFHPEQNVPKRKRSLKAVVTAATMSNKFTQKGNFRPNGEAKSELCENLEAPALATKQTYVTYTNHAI
Chain of Metabotropic glutamate receptor 8 (Homo sapiens) (O00222 whole entry): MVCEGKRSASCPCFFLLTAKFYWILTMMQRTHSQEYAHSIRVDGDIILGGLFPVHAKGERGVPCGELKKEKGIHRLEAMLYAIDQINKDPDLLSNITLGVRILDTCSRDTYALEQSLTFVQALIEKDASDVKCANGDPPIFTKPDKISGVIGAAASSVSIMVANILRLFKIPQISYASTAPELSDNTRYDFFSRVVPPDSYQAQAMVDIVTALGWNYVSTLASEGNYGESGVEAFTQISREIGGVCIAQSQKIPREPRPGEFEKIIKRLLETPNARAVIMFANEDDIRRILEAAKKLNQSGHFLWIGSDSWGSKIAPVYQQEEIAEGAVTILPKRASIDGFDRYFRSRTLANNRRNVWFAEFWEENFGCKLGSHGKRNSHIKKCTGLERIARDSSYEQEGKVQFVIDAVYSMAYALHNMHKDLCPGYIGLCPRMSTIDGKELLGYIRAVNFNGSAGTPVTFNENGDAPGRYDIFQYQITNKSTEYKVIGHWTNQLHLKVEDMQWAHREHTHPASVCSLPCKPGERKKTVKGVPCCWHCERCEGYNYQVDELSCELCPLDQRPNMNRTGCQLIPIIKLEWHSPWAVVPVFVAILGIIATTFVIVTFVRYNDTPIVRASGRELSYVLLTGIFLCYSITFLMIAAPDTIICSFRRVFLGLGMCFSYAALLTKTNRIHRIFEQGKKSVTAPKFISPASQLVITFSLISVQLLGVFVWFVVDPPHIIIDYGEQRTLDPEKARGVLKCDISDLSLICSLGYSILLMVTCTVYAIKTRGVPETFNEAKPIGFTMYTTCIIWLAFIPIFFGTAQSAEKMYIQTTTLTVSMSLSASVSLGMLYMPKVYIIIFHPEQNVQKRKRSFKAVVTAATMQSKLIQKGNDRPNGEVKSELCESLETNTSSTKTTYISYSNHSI
Chain of Metabotropic glutamate receptor 6 (Homo sapiens) (O15303 whole entry): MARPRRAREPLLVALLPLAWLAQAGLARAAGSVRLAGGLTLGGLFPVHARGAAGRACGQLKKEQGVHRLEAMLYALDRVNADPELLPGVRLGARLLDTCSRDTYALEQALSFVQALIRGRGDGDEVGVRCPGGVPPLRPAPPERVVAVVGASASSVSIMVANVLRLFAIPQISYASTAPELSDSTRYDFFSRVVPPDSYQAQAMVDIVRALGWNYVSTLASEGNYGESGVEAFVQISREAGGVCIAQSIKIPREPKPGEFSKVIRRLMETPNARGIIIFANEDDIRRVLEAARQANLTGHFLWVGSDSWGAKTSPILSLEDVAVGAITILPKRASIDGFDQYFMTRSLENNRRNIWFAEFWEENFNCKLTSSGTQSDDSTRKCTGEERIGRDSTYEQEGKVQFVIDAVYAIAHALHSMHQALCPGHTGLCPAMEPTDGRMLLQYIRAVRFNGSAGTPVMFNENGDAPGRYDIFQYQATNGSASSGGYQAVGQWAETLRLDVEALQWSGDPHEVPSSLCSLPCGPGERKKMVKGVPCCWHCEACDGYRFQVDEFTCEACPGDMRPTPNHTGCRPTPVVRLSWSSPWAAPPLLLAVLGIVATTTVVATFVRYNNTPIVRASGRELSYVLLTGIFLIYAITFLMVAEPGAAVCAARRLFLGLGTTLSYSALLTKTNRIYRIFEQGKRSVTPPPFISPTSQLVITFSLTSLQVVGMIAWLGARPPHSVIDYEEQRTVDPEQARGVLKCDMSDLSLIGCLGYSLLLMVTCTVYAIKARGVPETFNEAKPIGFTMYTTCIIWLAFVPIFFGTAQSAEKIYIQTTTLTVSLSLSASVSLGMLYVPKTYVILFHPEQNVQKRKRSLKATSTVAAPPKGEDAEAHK
Chain of Metabotropic glutamate receptor 7 (Homo sapiens) (Q14831 whole entry): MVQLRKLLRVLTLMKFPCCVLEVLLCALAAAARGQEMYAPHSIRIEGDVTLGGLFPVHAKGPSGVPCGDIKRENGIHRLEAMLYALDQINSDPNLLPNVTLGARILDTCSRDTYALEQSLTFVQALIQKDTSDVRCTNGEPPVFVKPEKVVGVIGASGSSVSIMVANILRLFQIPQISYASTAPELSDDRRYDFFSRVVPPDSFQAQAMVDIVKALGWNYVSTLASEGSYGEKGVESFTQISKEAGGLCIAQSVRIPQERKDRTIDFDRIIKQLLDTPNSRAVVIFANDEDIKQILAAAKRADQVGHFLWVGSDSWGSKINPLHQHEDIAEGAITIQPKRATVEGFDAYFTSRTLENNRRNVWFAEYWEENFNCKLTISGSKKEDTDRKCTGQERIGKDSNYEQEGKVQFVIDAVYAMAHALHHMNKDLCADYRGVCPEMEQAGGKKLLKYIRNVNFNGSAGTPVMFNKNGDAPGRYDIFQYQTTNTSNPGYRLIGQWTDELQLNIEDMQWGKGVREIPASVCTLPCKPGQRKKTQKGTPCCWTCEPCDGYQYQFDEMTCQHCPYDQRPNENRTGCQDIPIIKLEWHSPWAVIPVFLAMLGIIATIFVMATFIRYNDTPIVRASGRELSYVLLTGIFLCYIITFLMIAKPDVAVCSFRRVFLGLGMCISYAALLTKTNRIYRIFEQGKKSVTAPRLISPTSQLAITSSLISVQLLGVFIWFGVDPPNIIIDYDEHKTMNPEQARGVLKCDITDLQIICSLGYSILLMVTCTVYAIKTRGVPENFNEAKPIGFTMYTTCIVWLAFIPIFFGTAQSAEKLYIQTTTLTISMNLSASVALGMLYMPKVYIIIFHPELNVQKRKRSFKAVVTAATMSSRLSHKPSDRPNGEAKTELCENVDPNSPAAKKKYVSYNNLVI
Chain of Metabotropic glutamate receptor 7 (Rattus norvegicus) (P35400 whole entry, looked up): as the sequence (Q14831 whole entry) above, with R5G, A27V, N454H, S488T, A520S, D578N counted along it

Take `N[C@H](C(=O)O)C1[C@@H](C(=O)O)[C@@H]1C(=O)O` (stereo not given in full): the Activity in assay [1] came out at 32 µM; in assay [2], 200 nM; in [3], 23 µM; in assay [4], 389 µM; in assay [5], 40000 nM; in [6], 300 nM. The molecule further yielded an Activity in [7] of 40 µM.
For the molecule `COC[C@@H]1[C@H](C(=O)O)[C@H]1[C@H](N)C(=O)O`, the values for the Activity in [4] and in assay [6] were greater than 100 µM and 300 nM, respectively.
Take `N[C@@]1(C(=O)O)CC[C@H]2[C@H](C(=O)O)[C@H]21` [EGLUMETAD]: the Activity was greater than 100 µM in assay [8]; 11.5 µM in [1]; 21 nM in [2]; greater than 100 µM in [3]; greater than 100 µM in [4]; 3000 nM in assay [5]. Also, the Activity in assay [6] was found to be 7.9 nM. Also, in the assay with Rattus norvegicus, the minimal effective dose was found to be 3 mg/kg.
Consider `N[C@@]1(C(=O)O)CC[C@@H](C(=O)O)C1`, for which the Activity in assay [8] came to 1000 µM; in assay [1], 45 µM; in assay [2], 860000 nM; in assay [3] it was 90 µM; in assay [4], 15 µM; in assay [5], 18000 nM. The Activity in [6] stood at 12000 nM.
Turning to `N[C@@]1(C(=O)O)CS[C@H]2[C@H](C(=O)O)[C@H]21`, the Activity in assay [8] is greater than 100 µM; in [1], 7 µM; in assay [2], 8 nM; in [3] it was greater than 100 µM; in [4], greater than 100 µM; in assay [5], 2000 nM. The same molecule displayed an Activity in assay [6] of 4 nM.
Take `N[C@@]1(C(=O)O)CO[C@H]2[C@H](C(=O)O)[C@H]21`: the Activity is greater than 100 µM in [8]; 2 µM in [1]; 5 nM in [2]; 21 µM in assay [3]; greater than 100 µM in assay [4]; 400 nM in assay [5]. Further, in assay [6], the Activity was 3 nM.
For `N[C@H](C(=O)O)[C@H]1C[C@@H]1C(=O)O`, the Activity in assay [8] came to 47 µM; in [1], 0.4 µM; in [2] it was 600 nM; in assay [4], 17 µM; in assay [5], 600 nM; in assay [6], 300 nM.
Turning to `N[C@]1(C(=O)O)[C@H]2[C@@H](C[C@@H]1F)[C@@H]2C(=O)O`, the Activity in assay [9] was greater than 100 µM; in [1], greater than 100 µM; in [10], greater than 100 µM; in assay [4], greater than 100 µM; in [11] it was greater than 100 nM; in [12] it was 45.4 nM.
For the molecule `C[C@@H]1[C@H](C(=O)O)[C@H]1[C@H](N)C(=O)O`, the Activity in assay [1] was 2.8 µM; in [2] it was 2000 nM; in [4] it was greater than 100 µM; in [6] it was 188 nM.
`N[C@@]1(C(=O)O)CC[C@@H]2[C@H]1[C@@]2(F)C(=O)O`: the Activity in assay [8] is greater than 100 µM; in assay [2], 89 nM; in [3] it was greater than 100 µM; in assay [4], greater than 100 µM; in assay [5] it was greater than 100 nM; in [6], 16.6 nM.
Consider `C[C@H]1[C@H](C(=O)O)[C@H]1[C@H](N)C(=O)O`, for which the Activity is greater than 100 µM in [8]; 1.32 µM in assay [1]; 38 nM in assay [2]; greater than 100 µM in assay [3]; greater than 100 µM in assay [4]; 1200 nM in [5]. The Activity in assay [6] was determined as 8 nM. For the same molecule, the minimal effective dose with Rattus norvegicus turned out to be 0.0003 mg/kg.
Take `N[C@@]1(C(=O)O)CC(=O)[C@@H]2[C@H]1[C@@]2(F)C(=O)O`: the Activity in [9] is greater than 100 µM; in assay [10], greater than 100 µM; in assay [4], greater than 100 µM; in assay [11], greater than 100 nM; in assay [12], 2.7 nM.
Take `COC[C@H]1[C@H](C(=O)O)[C@H]1[C@H](N)C(=O)O`: the Activity is greater than 100 µM in assay [13] and 100 nM in assay [6].
`N[C@@H](CCC(=O)O)C(=O)O`: the Activity in [8] stood at 5400 µM; in assay [2] it was 9000 nM; in assay [3], 12 µM; in assay [4] it was 4 µM; in assay [5], 20000 nM.
